These results are taken from ChEMBL document CHEMBL4477210, “Gramine Derivatives Targeting Ca(2+) Channels and Ser/Thr Phosphatases: A New Dual Strategy for the Treatment of Neurodegenerative Diseases” (J Med Chem, 2016).

Calls of active or inactive are those of the source. The calls are words filed in the database; no cut-off is given here.

Series [1] deals with Voltage-gated calcium channel. Kind of series: Inhibition of VGCC in human SHSY-5Y cells assessed as reduction of K+-evoked cytosolic ca2+ at 1 uM incubated for 10 mins prior to KCl addition by Fluo-4-AM probe-based fluorescence analysis. Format: cell-based. Summed up: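 SH-SY5Y cells at confluence (48 h after seeding) loaded with 10 μM Fluo-4/AM plus 0.2% pluronic in Krebs–HEPES (pH 7.4) for 45 min at 37 °C, then washed. Compound at 1 μM for 10 min, then KCl 70 mM. Ex 485/em 520 nm; signal normalized to Fmax (Triton X-100) minus Fmin (MnCl2). At least six experiments versus K+ response without compound.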

The species named for series [2] is Homo sapiens. Kind of series: Suppression of okadaic acid-induced inhibition of PP1/PP2A in human SHSY-5Y cells at 0.1 uM using pNPP as substrate assessed as remaining total phosphatase activity incubated for 30 mins by colorimetric assay (reference value: 68 +/- 2%). Format: cell-based. Summed up:
(§1)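 SH-SY5Y cells treated with compound at 0.1 μM plus okadaic acid 15 nM (24 h preincubation, then coincubation). Medium removed; assay buffer with pNPP (10 mM) added, 30 min at 37 °C in the dark, absorbance at 405 nm. For Ser/Thr activity, 1 mM orthovanadate added to the buffer. Expressed as % of untreated cells; at least four experiments.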

Series [3] is filed under the species Homo sapiens. Briefly: Suppression of okadaic acid-induced inhibition of PP1/PP2A in human SHSY-5Y cells at 0.1 uM using pNPP as substrate assessed as remaining Ser/Thr phosphatase activity incubated for 30 mins in presence of tyrosine phosphatase inhibitor sodium orthovanadate by colorimetric assay (reference value: 61 +/- 3%). It is filed as cell-based. The gist of the method: as §1

The test system of series [4] is SH-SY5Y. Briefly: Neuroprotective activity in human SH-SY5Y cells assessed as reversal of okadaic acid-induced cytotoxicity at 0.1 uM preincubated for 24 hrs followed by […] by MTT assay. It is filed as functional. (In general: Tetrazolium dyes change colour on reduction, which living cells bring about.)
Series [5] has as its system SH-SY5Y. Kind of series: Cytotoxicity against human SH-SY5Y cells assessed as reduction of cell viability at <10 uM incubated for 48 hrs by MTT assay. Format: cell-based. The gist of the method:
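SH-SY5Y cells exposed to compounds for 48 h; viability read by MTT reduction (final 0.3 mg/mL, 2 h at 37 °C in the dark), formazan dissolved in DMSO, absorbance at 540 nm, expressed as % of untreated cells.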

The test system of series [6] is Cortical neurone. Kind of series: Cytotoxicity against rat cortical motor neurons assessed as reduction of cell viability at 1 uM incubated for 48 hrs by MTT assay. It is filed as cell-based. The gist of the method:
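Rat cortical motor neurons in neurobasal medium with 2% B-27 on poly-D-lysine, grown 8−10 days to a dense network, then exposed to compound for 48 h. Viability read by MTT (0.3 mg/mL final, 30 min, 37 °C, dark), formazan dissolved in DMSO, absorbance 540 nm, expressed as % of untreated cells.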

Series [7] is described as follows: (§2) Neuroprotective activity in Sprague-Dawley rat hippocampal cells assessed as reversal of glutamate-induced cytotoxicity at 10 uM incubated for 4 hrs by MTT assay. It is filed as functional, Hippocampal neurone. The gist of the method:
(§3)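 Hippocampal slices from 2-month-old Sprague–Dawley rats stabilized 45 min at 34 °C, then coincubated 4 h with compound and glutamate 1 mM. Viability by MTT (0.3 mg/mL, 30 min), absorbance at 540 nm. Reported as % protection relative to glutamate-only slices; at least four tissue batches in quadruplicate.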

The species entered for series [8] is Bos taurus. Kind of series: Inhibition of VGCC in bovine chromaffin cells assessed as reduction in depolarization-evoked Ca2+ current at 1 uM at -80 mV holding potential using 50 millisec depolarization pulses every 20 secs by patch clamp method. Format: cell-based. In general terms: Patch clamp records ionic current or voltage across a cell membrane.
For series [9], the species on record is Bos taurus. Kind of series: Inhibition of VGCC in bovine chromaffin cells assessed as potentiation of compound-induced of reduction in depolarization-evoked Ca2+ current at 1 uM at -80 mV holding potential using 50 millisec depolarization pulses every 20 secs in presence of L-type VGCC blocker nifedipine by patch clamp method. Format: cell-based.
The species named for series [10] is Bos taurus. Briefly: Inhibition of VGCC in bovine chromaffin cells assessed as reduction in depolarization-evoked Ca2+ current at 1 uM at -80 mV holding potential using 50 millisec depolarization pulses every 20 secs in presence of […] N and P/Q type VGCC blocker omega-conotoxin MV2C by patch clamp method. Format: cell-based.
In series [11] the test system is Hippocampal neurone. Described as §2. It is filed as functional. The gist of the method:
as §3

The test system of series [12] is Voltage-gated calcium channel. Briefly: Inhibition of VGCC in human SHSY-5Y cells assessed as reduction of K+-evoked cytosolic ca2+ at 3 uM incubated for 10 mins prior to KCl addition by Fluo-4-AM probe-based fluorescence analysis. Format: cell-based. Summed up: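 SH-SY5Y cells grown to confluence over 48 h, then loaded with 10 μM Fluo-4/AM and 0.2% pluronic acid in Krebs–HEPES (pH 7.4) for 45 min at 37 °C and washed. Compound added 10 min before depolarisation with KCl 70 mM. Fluorescence read at ex 485/em 520 nm and normalised to Fmax (Triton X-100) and Fmin (MnCl2). Inhibition taken against the K+ response without compound; ≥6 experiments.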

With `c1ccc2c(CN3CCCCC3)c[nH]c2c1`, the “inhibition (INH)” value in series [1] is listed as 30%. Moreover, the Activity is 76% in series [2]; 79% in series [3]; 47% in [4]; “Non-Toxic” in series [5]; “Toxic” in series [6].

Consider `CN(C)Cc1c[nH]c2ccc(Br)cc12` [BROMOGRAMINE], for which, in series [1], the “inhibition (INH)” value turned out to be 3%. The Activity was 80% in [2]; 76% in [3]; 47% in [4]; 40% in [7]; “Non-Toxic” in series [5].

As to `Cc1ccc2[nH]cc(CN3CCCCC3)c2c1`, the “inhibition (INH)” value in series [1] is 16%. Besides, the Activity was 71% in [2], 69% in [3], 38% in [4] and “Non-Toxic” in series [5].

Turning to `Cc1ccc2c(c1)c(CN1CCCCC1)cn2CCCCN1CCCCC1`, the “inhibition (INH)” value in series [1] is on record as 4%. Also, the Activity in series [2] was 72%; in series [3], 70%; in [4] it was 26%; in series [5], “Non-Toxic”.

With `Cc1ccc2c(c1)c(CN(C)C)cn2Cc1ccccc1`, the “inhibition (INH)” value in series [1] came out at 18%. Further, the Activity in series [2] was 73%; in series [3] it was 66%; in series [4], 44%; in series [5], “Non-Toxic”.

For the compound `CCCCn1cc(CN(C)C)c2cc(Br)ccc21`, the “inhibition (INH)” value in series [1] stood at 14%. The Activity was 81% in series [2]; 76% in [3]; 66% in series [4]; 40% in [7]; “Non-Toxic” in [5].

Regarding `COc1ccc2[nH]cc(CCNC(C)=O)c2c1` [MELATONIN], in series [4], the Activity came to 43%.

For the compound `CN(C)Cc1cn(Cc2ccccc2)c2ccc(Br)cc12`, the “inhibition (INH)” value in series [1] is recorded as 38%. Further, the Activity in series [2] is 81%; in series [3], 78%; in series [4] it was 56%; in [5] it was “Non-Toxic”.

The term inhibition denotes the percentage by which the read-out fell short of the control. With `Cc1ccc2c(c1)c(CN1CCCCC1)cn2Cc1ccccc1`, the “inhibition (INH)” value in series [1] amounted to 22%. Further, the Activity in series [2] is 77%; in series [3] it was 78%; in series [4] it was 56%; in [5], “Non-Toxic”. Besides, the inhibition in series [8] was 40%. For the same compound, the inhibition entry in [9] and in series [10] was “Active” in each case.

Turning to `C#CCn1cc(CN(C)C)c2cc(Br)ccc21`, the “inhibition (INH)” value in series [1] amounted to 10%. Besides, the Activity in [2] was 70%; in series [3] it was 64%; in [4] it was 12%; in series [5], “Non-Toxic”.

For `ClCCCCn1cc(CN2CCCCC2)c2cc(Br)ccc21`, the “inhibition (INH)” value in series [1] came to 57%. For the same compound, the Activity in series [2] is 68%; in series [3] it was 62%; in [4] it was 48%; in [5] it was “Non-Toxic”.

With `Brc1ccc2[nH]cc(CN3CCCCC3)c2c1`, the “inhibition (INH)” value in series [1] stood at 7%. In addition, the Activity is 74% in series [2], 67% in [3], 60% in series [4] and “Non-Toxic” in series [5].

`CCOC(=O)CCCn1cc(CN(C)C)c2cc(Br)ccc21`: the “inhibition (INH)” value in series [1] is 13%. For the same compound, the Activity in [2] was 76%; in [3] it was 66%; in series [4], 58%; in series [5], “Non-Toxic”. Also, in [11], the result was Active.

As to `C#CCn1cc(CN2CCCCC2)c2cc(Br)ccc21`, the “inhibition (INH)” value in series [1] was determined as 42%. Besides, the Activity in series [2] was 77%; in [3] it was 72%; in [4] it was 47%; in series [5] it was “Non-Toxic”.

Consider `Brc1ccc2c(c1)c(CN1CCCCC1)cn2Cc1ccccc1`, for which the “inhibition (INH)” value in [1] is listed as 45%. The Activity in series [2] was 79%; in [3], 70%; in series [4], 54%; in [5], “Non-Toxic”. In addition, the inhibition entry in series [8] was “Active”.

As for `Cc1ccc2c(c1)c(CN1CCCCC1)cn2CCCCCl`, the “inhibition (INH)” value in [1] was 35%. Further, the Activity in series [2] was 71%; in series [3], 62%; in series [4], 56%; in series [5], “Non-Toxic”. The outcome in [11] was Active.

On to `CCOC(=O)CCCn1cc(CN2CCCCC2)c2cc(Br)ccc21`, for which the “inhibition (INH)” value in series [1] is on record as 16%. Moreover, the Activity in series [2] was 73%; in series [3], 71%; in series [4], 43%; in series [5], “Non-Toxic”.

On to `CN(C)Cc1cn(CCCCN2CCCCC2)c2ccc(Br)cc12`, for which, in series [1], the “inhibition (INH)” value is 14%. In addition, the Activity in [2] is 73%; in series [3] it was 68%; in series [4], 31%; in series [5] it was “Non-Toxic”.

Turning to `CCCCn1cc(CN2CCCCC2)c2cc(Br)ccc21`, the “inhibition (INH)” value in series [1] is given as 63%. The Activity was 78% in series [2], 79% in series [3], 71% in series [4] and “Non-Toxic” in [5]. Also, the inhibition result in series [8] was “Active”.

As to `CCCCn1cc(CN2CCCCC2)c2cc(C)ccc21`, the “inhibition (INH)” value in series [1] was found to be 21%. Moreover, the Activity in series [2] was 69%; in series [3], 66%; in [4] it was 46%; in series [5], “Non-Toxic”. In addition, the inhibition result in series [8] was “Active”.

Turning to `CN(C)Cc1c[nH]c2ccccc12` [GRAMINE], in [1], the “inhibition (INH)” value came out at 25%. Also, the Activity in series [2] amounted to 80%; in [3], 76%; in series [4], 45%. Further, the inhibition result in [8] was “Active”.

With `C#CCn1cc(CN(C)C)c2cc(C)ccc21`, the “inhibition (INH)” value in series [1] came out at 14%. Also, the Activity is 80% in series [2], 74% in [3], 12% in series [4] and “Non-Toxic” in series [5].

Take `Cc1ccc2[nH]cc(CN(C)C)c2c1`: the “inhibition (INH)” value in series [1] worked out at 10%. Besides, the Activity in [2] was 79%; in series [3], 77%; in series [4], 59%; in [5] it was “Non-Toxic”.

Consider `Cc1ccc2c(c1)c(CN(C)C)cn2CCCCN1CCCCC1`, for which the “inhibition (INH)” value in series [1] is 16%. Besides, the Activity was 74% in series [2], 68% in [3], 37% in series [4] and “Non-Toxic” in [5].

For `C#CCn1cc(CN2CCCCC2)c2cc(C)ccc21`, the “inhibition (INH)” value in series [1] is 25%. Also, the Activity is 71% in series [2], 66% in [3], 42% in series [4] and “Non-Toxic” in [5].

As for `COC(=O)C1=C(C)NC(C)=C(C(=O)OC)C1c1ccccc1[N+](=O)[O-]` [NIFEDIPINE], the “inhibition (INH)” value in [12] stood at 73%.

With `CC12CC3CC(C)(C1)CC(N)(C3)C2`, the Activity in [2] was 77%; in series [3], 78%.
